“And” between values parts separate entries of the source, which are not always exact repeats. Equal values may be shown once.
Key:
[1] = target: T1, Poly(ADP-ribose) glycohydrolase (Bos taurus, UniProt O02776); assay: (§1) The compound was tested for its ability to inhibit bovine thymus polyadenosine diphosphoribose glycohydrolase (bPARG)
Summary of the method: (§2)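 PARG activity was measured with 10 µM [α-32P]ADP-ribose polymers as substrate and varying inhibitor concentrations, with an inhibitor-free control. Enzyme was 0.25 ng of bovine thymus PARG, purified with a Red-Sepharose step, or 5 ng of rPARG-CF. Runs were done at least in triplicate. IC50 came from a sigmoidal fit of % activity against log[inhibitor].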

[2] = target: T1, Poly(ADP-ribose) glycohydrolase; assay: (§3) The compound was tested for its ability to inhibit recombinant bovine polyadenosine diphosphoribose glycohydrolase catalytic fragment (rPARG-CF); summary of the method: as §2
[3] = target: Poly(ADP-ribose) glycohydrolase (Bos taurus) (UniProt O02776); assay: as §3; summary of the method: as §2
Chain of Poly(ADP-ribose) glycohydrolase (Bos taurus) (O02776 whole entry): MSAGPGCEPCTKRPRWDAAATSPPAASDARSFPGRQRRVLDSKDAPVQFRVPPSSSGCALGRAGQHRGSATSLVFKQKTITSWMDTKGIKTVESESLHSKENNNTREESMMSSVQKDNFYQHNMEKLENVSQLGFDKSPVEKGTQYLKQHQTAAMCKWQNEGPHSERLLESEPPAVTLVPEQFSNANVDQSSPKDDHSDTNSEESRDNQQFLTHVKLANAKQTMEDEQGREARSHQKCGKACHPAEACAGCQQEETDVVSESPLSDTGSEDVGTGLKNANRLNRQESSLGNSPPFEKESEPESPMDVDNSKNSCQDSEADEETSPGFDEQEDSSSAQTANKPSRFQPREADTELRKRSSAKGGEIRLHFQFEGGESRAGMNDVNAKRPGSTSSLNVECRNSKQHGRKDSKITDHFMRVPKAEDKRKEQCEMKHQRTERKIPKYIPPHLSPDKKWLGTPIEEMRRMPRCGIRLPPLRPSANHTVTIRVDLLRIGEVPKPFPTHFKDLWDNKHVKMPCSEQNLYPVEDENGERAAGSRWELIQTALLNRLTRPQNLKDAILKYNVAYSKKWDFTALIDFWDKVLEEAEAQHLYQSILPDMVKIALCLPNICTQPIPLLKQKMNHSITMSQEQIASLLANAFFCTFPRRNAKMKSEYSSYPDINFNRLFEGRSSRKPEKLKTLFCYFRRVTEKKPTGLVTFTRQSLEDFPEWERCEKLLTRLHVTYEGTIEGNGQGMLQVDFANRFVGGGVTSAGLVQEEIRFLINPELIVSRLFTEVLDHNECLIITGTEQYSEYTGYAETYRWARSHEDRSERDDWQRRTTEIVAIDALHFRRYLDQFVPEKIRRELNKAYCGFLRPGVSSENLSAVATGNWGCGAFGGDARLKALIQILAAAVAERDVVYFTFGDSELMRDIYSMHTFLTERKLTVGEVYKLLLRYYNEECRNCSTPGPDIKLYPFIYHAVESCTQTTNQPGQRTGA

[4] = target: Poly(ADP-ribose) glycohydrolase (Bos taurus) (UniProt O02776); assay: as §1; summary of the method: as §2

T1 sequence (O02776 whole entry): as above

Nc1nc2c(ncn2C2O[C@H](COP(=O)(O)OP(=O)(O)OCC3NC[C@H](O)[C@@H]3O)[C@@H](O)[C@H]2O)c(=O)[nH]1 (stereo partly drawn)
IC50 [1]: > 1000 µM | IC50 [2]: 970 µM

NCCCCCCNc1nc2c(N)ncnc2n1C1O[C@H](COP(=O)(O)OP(=O)(O)OC[C@H]2NC[C@H](O)[C@@H]2O)[C@@H](O)[C@H]1O (stereo partly drawn)
Log IC50 [3]: 0.97 µM | IC50 [2]: 9.5 µM

Nc1ncnc2c1nc(Sc1ccc(Cl)cc1)n2C1O[C@H](COP(=O)(O)OP(=O)(O)OC[C@H]2NC[C@H](O)[C@@H]2O)[C@@H](O)[C@H]1O (stereo partly drawn)
Log IC50 [3]: 2.07 µM | IC50 [2]: 120 µM

[N-]=[N+]=Nc1nc(N)c2ncn(C3O[C@H](COP(=O)(O)OP(=O)(O)OC[C@H]4NC[C@H](O)[C@@H]4O)[C@@H](O)[C@H]3O)c2n1 (stereo partly drawn)
IC50 [1]: 290 µM | Log IC50 [3]: 2.17 µM | Log IC50 [4]: 2.45 µM | IC50 [2]: 148 µM

Nc1ncnc2c1nc(NCCCCCCNC(=O)C(F)(F)F)n2C1O[C@H](COP(=O)(O)OP(=O)(O)OC[C@H]2NC[C@H](O)[C@@H]2O)[C@@H](O)[C@H]1O (stereo partly drawn)
Log IC50 [3]: 2.75 µM | IC50 [2]: 570 µM

Nc1ncnc2c1ncn2[C@@H]1O[C@H](CO[P@](=O)(O)O[P@@](=O)(O)OC[C@H]2NC[C@H](O)[C@@H]2O)[C@@H](O)[C@H]1O [ADENOSINE DIPHOSPHATE (HYDROXYMETHYL)PYRROLIDINEDIOL]
IC50 [1]: 0.33 µM | IC50 [2]: 1.4 µM and 1 µM

CCCCCCNc1ncnc2c1ncn2C1O[C@H](COP(=O)(O)OP(=O)(O)OCC2NC[C@H](O)[C@@H]2O)[C@@H](O)[C@H]1O (stereo partly drawn)
Log IC50 [3]: 2.71 µM | IC50 [2]: 510 µM

Nc1ncnc2c1ncn2C1O[C@H](COP(=O)(O)OP(=O)(O)OCC2CCCN2)[C@@H](O)[C@H]1O (stereo partly drawn) [ADENOSINE DIPHOSPHATE (HYDROXYMETHYL)PYRROLIDINE]
IC50 [1]: 19.2 µM | Log IC50 [3]: 1.8 µM | Log IC50 [4]: 1.28 µM | IC50 [2]: 63 µM

Nc1nc(O)c2ncn(C3O[C@H](COP(=O)(O)OP(=O)(O)OCC4NC[C@H](O)[C@@H]4O)[C@@H](O)[C@H]3O)c2n1 (stereo partly drawn)
Log IC50 [3]: 2.99 µM | Log IC50 [4]: > 3 µM

[N-]=[N+]=Nc1nc2c(N)ncnc2n1C1O[C@H](COP(=O)(O)OP(=O)(O)OC[C@H]2NC[C@H](O)[C@@H]2O)[C@@H](O)[C@H]1O (stereo partly drawn)
IC50 [1]: 0.39 µM | IC50 [2]: 0.44 µM

Nc1ncnc2c1ncn2C1O[C@H](COP(=O)(O)OP(=O)(O)OCC2C[C@@H](O)CN2)[C@@H](O)[C@H]1O (stereo partly drawn) [ADENOSINE DIPHOSPHATE (HYDROXYMETHYL)PYRROLIDINE MONOALCOHOL]
IC50 [1]: 3.07 µM | Log IC50 [3]: 0.623 µM | Log IC50 [4]: 0.48 µM | IC50 [2]: 4.2 µM

From ChEMBL document CHEMBL1145115, “SAR analysis of adenosine diphosphate (hydroxymethyl)pyrrolidinediol inhibition of poly(ADP-ribose) glycohydrolase” (J Med Chem, 2003)
